Results published in PubChem BioAssay AID624011 (Broad Institute, 2012).
Active and inactive are the calls of the source.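 How the source made its calls: active means fitted curve reaching 35% inhibition at both 405 and 600 nm absorbance, in duplicate, within twice the top valid dose; inactive means the rest, including signal rising instead of falling.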

Columns and labels:
[1] = P. aeruginosa growth delay under iron chelation, dose response, absorbance 405 nm, dry powder, set 2 (AID 624011); settings: P. aeruginosa + EDDHA, pyoverdine absorbance 405 nm, 24-30 h; at 50 µM (top of the series)
Method in brief: (§1)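 Test system: P. aeruginosa ATCC 15692 cells. Reagent: EDDHA, 2 µM final. Times: 24-30 h exposure, 37 °C. Detection: absorbance at 405 nm reflecting pyoverdine production.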

[2] = tested on: P. aeruginosa + EDDHA, pyoverdine absorbance 405 nm, 24-30 h; assay: as above
Method in brief: as §1

SMILES	activity change, negative = inhibition [1]	AC35 [2]
N#CC(c1ccc(C(F)(F)F)c(Cl)n1)c1ccc(Cl)cc1F (configuration not stated)	-8.56% (inactive)	
N#Cc1cccc(C(C#N)c2ccc(Cl)cc2)n1 (configuration not stated)	-11.7% (inactive)	
N#Cc1cccc(C(C#N)c2ccc(Cl)cc2Cl)n1 (configuration not stated)	-7.16% (inactive)	
CC(C)CC(C#N)c1ccc(Cl)cc1 (configuration not stated)	1.37% (inactive)	
N#CC(c1ccc(C(F)(F)F)cc1)c1cccc(C(F)(F)F)n1 (configuration not stated)	0.339% (inactive)	
N#Cc1ccc(C(C#N)c2ccc(Cl)cc2)nc1 (configuration not stated)	-6.67% (inactive)	
COc1cccc(C(C#N)c2ccc(F)cc2)n1 (configuration not stated)		> 50 µM (inactive)
N#CC(c1ccc(C(F)(F)F)c(Cl)n1)c1ccc(Cl)cc1Cl (configuration not stated)	5.25% (inactive)	
N#CC(c1cccc(Cl)n1)c1ccccc1OC(F)(F)F (configuration not stated)	-13.5% (inactive)	
CC(C#N)(c1ccc(Cl)cc1)c1ccc(C(F)(F)F)cn1 (configuration not stated)	-3.64% (inactive)	
N#CC(c1ccc(C(F)(F)F)cc1)c1ccc(C(F)(F)F)c(Cl)n1 (configuration not stated)	0.565% (inactive)	
N#CC(c1ccc(C(F)(F)F)c(Cl)n1)c1ccccc1OC(F)(F)F (configuration not stated)	2.22% (inactive)	
CCCCC(C#N)c1ccc(Cl)cc1F (configuration not stated)	-9.53% (inactive)	
N#CC(c1ccc(Cl)cc1)c1ccc(C(F)(F)F)c(Cl)n1 (configuration not stated)	1.79% (inactive)	
N#CC(c1cccc(Cl)n1)c1ccc(Cl)cc1Cl (configuration not stated)	-12.6% (inactive)	
N#CC(c1ccc(C(F)(F)F)cc1)c1cccc(Cl)n1 (configuration not stated)	-7.8% (inactive)	
N#CC(c1ccc(Cl)cc1)c1ccc(C(F)(F)F)cn1 (configuration not stated)	5.88% (inactive)	
Cc1ccc(C(C#N)c2ccccc2OC(F)(F)F)nc1C#N (configuration not stated)	1.92% (inactive)	
N#CC(c1ccc(Cl)cc1)c1cccc(C(F)(F)F)n1 (configuration not stated)		7.35 µM

SMILES	activity change, negative = inhibition [1]	AC35 [2]
CCCCC(C#N)c1ccccc1OC(F)(F)F (configuration not stated)	1.13% (inactive)	
CCCCC(C#N)c1ccc(C(F)(F)F)cc1 (configuration not stated)	-7.42% (inactive)	
CCCCC(C#N)c1ccc(F)cc1 (configuration not stated)	-8.06% (inactive)	
CCCCC(C#N)c1ccc(Cl)cc1 (configuration not stated)	-0.942% (inactive)	
N#CC(c1cccc(C(F)(F)F)n1)c1ccc(Cl)cc1F (configuration not stated)		26.2 µM
CCCCC(C#N)c1ccc(Cl)cc1Cl (configuration not stated)	4.33% (inactive)	
N#CC(CC1CC1)c1ccc(Cl)cc1 (configuration not stated)	-6.92% (inactive)	
N#Cc1cccc(C(C#N)c2ccccc2OC(F)(F)F)n1 (configuration not stated)	4.18% (inactive)	
N#CC(c1cccc(Cl)n1)c1ccc(Cl)cc1F (configuration not stated)		19.6 µM
N#CC(c1cccc(C(F)(F)F)n1)c1ccccc1OC(F)(F)F (configuration not stated)	-5.85% (inactive)	
N#CC(c1ccc(Cl)cc1)c1cccc(Cl)n1 (configuration not stated)		18 µM
Cc1ccc(C(C#N)c2ccc(Cl)cc2)nc1 (configuration not stated)	-6.12% (inactive)	
N#CC(c1ccc(Cl)cc1Cl)c1ncccc1Cl (configuration not stated)	5.69% (inactive)	
Cc1ccc(C(C#N)c2ccc(Cl)cc2)nc1C#N (configuration not stated)	-8.79% (inactive)	
N#CC(c1ccc(F)cc1)c1cccc(C(F)(F)F)n1 (configuration not stated)		17.6 µM
N#CC(c1ccc(Cl)cc1)c1ncccc1Cl (configuration not stated)		33.6 µM
CCCC(C#N)c1ccc(Cl)cc1 (configuration not stated)	1.22% (inactive)	
N#Cc1ccc(C(C#N)c2ccc(Cl)cc2Cl)nc1 (configuration not stated)	3.9% (inactive)	
